In ChEMBL document CHEMBL1212854, “The structure-activity relationships of A-ring-substituted aromathecin topoisomerase I inhibitors strongly support a camptothecin-like binding mode” (2010):
The source made the active and inactive calls. No cut-off for these calls is given here.

Legend:
UACC-62 = assay: Cytotoxicity against human UACC62 cells; format: functional
Outline: (§1)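 NCI 60-cell-line screen (eight solid-tumour subpanels plus leukemia). A one-dose pass at 10−5 M came first. Selected compounds were then run at five concentrations from 10−8 to 10−4 M. GI50 is the concentration giving 50% growth inhibition.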

SN12C = assay: Cytotoxicity against human SN12C cells; format: functional; outline: as §1
HCT-116 = assay: Cytotoxicity against human HCT116 cells; format: functional; outline: as §1
MCF7 = assay: Cytotoxicity against human MCF7 cells; format: functional; outline: as §1
HOP-62 = assay: Cytotoxicity against human HOP62 cells; format: functional; outline: as §1
OVCAR-3 = assay: Cytotoxicity against human OVCAR-3 cells; format: functional; outline: as §1
[1] = target: T1, DNA topoisomerase 1 (Homo sapiens) (UniProt P11387); assay: Inhibition of human recombinant Top1-mediated DNA cleavage at 0.1 to 100 uM after 20 mins relative to camptothecin; parameters: scale not given: the % may be the effect or the level left
T1 sequence (whole entry): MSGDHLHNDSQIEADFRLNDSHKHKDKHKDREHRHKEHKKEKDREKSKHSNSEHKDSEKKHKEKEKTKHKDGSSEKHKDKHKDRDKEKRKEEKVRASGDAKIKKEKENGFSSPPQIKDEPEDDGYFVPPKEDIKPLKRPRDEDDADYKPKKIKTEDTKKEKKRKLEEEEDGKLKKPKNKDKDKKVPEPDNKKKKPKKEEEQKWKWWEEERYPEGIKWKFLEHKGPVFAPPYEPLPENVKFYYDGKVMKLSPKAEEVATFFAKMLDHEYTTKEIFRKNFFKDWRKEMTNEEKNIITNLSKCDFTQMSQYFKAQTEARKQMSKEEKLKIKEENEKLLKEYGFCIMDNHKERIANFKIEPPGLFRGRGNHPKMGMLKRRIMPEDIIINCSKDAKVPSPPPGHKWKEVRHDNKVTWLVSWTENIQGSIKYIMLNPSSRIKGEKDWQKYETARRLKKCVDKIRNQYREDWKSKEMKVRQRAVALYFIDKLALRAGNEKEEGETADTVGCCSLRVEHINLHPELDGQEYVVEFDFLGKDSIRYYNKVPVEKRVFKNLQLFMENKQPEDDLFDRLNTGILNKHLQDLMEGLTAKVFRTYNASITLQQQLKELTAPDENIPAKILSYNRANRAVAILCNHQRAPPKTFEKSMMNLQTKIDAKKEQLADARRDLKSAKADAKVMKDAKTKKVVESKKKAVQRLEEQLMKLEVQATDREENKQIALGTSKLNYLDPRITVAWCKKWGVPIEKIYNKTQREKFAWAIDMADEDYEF
Outline: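 Human recombinant Top1 purified from baculovirus. Substrate is a 117-bp oligonucleotide, about 2 nM, 3′-end labelled with 32P-dGTP by Klenow fill-in. Stopped with 0.5% SDS, run on 20% denaturing PAGE and phosphorimaged. Cleavage graded 0 to +++ against 1 μM camptothecin.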

SF-539 = assay: Cytotoxicity against human SF539 cells; format: functional; outline: as §1
DU-145 = assay: Cytotoxicity against human DU145 cells; format: functional; outline: as §1

Activity [1] | SMILES | GI50 (UACC-62) | GI50 (SN12C) | GI50 (HCT-116) | GI50 (MCF7) | GI50 (HOP-62) | GI50 (OVCAR-3) | GI50 (SF-539) | GI50 (DU-145)
50% | O=c1c2ccccc2cc2n1Cc1c-2nc2cc3c(cc2c1CN1CC[C@H](O)C1)OCO3 | 0.35 µM | 0.79 µM | 0.85 µM | 0.07 µM | 0.48 µM | > 100 µM | 0.6 µM | 
20% | Cc1cc2c(CN)c3c(nc2cc1F)-c1cc2ccccc2c(=O)n1C3 |  |  |  |  |  |  |  | 
50% | O=c1c2ccccc2cc2n1Cc1c-2nc2cc3c(cc2c1CNCCO)OCCO3 | 1.16 µM | 5.75 µM | 2.63 µM | 0.44 µM | 5.69 µM | 1.95 µM | 4.26 µM | 2.04 µM
Active | COc1cc2c3c(n(CCCN4CCOCC4)c(=O)c2cc1OC)-c1cc2c(cc1C3=O)OCO2 [INDOTECAN] | 0.03 µM |  |  | 0.37 µM |  |  | 0.04 µM | 
20% | CN1CCN(Cc2c3c(nc4cc(Cl)ccc24)-c2cc4ccccc4c(=O)n2C3)CC1 | 17 µM | 19 µM | 13.5 µM | 10.9 µM | 18.1 µM | 15.1 µM | 15.1 µM | 23.4 µM
75% | O=c1c2ccccc2cc2n1Cc1c-2nc2cc3c(cc2c1CN1CCOCC1)OCCO3 | 0.99 µM | 2.57 µM | 1.33 µM | 0.3 µM | 3.8 µM | 1.7 µM | 0.81 µM | 0.93 µM
20% | O=c1c2ccccc2cc2n1Cc1c-2nc2cccc(Cl)c2c1CN1CC[C@H](O)C1 | 3.09 µM | 3.71 µM | 1.55 µM | 0.37 µM | 1.66 µM | 2.63 µM | 1.95 µM | 3.98 µM
50% | O=c1c2ccccc2cc2n1Cc1c-2nc2cc3c(cc2c1CCCN1CCOCC1)OCCO3 | 1.15 µM | 1.13 µM | 1.42 µM | 0.06 µM | 0.54 µM | 1.84 µM | 1.15 µM | 0.76 µM
inactive | COc1cc2nc3c(c(CNCCCn4ccnc4)c2cc1OC)Cn1c-3cc2ccccc2c1=O |  |  |  |  |  |  |  | 
75% | O=c1c2ccccc2cc2n1Cc1c-2nc2cccc(Cl)c2c1CNCCCn1ccnc1 | 7.24 µM | 6.03 µM | 1.58 µM | 0.55 µM | 2.51 µM | 4.9 µM | 1.9 µM | 1.02 µM
75% | O=c1c2ccccc2cc2n1Cc1c-2nc2cc3c(cc2c1Cn1ccnc1)OCCO3 | 21.4 µM | 81.3 µM | > 100 µM | 0.3 µM | 19.5 µM | 18.6 µM | 4.37 µM | > 100 µM
50% | Cc1cc2c(CN3CCN(C)CC3)c3c(nc2cc1F)-c1cc2ccccc2c(=O)n1C3 | 16.2 µM | 16 µM | 1.8 µM | 1.8 µM | 20.1 µM | 14.6 µM | 6.46 µM | 2.63 µM
inactive | COc1cc2nc3c(c(Cn4ccnc4)c2cc1OC)Cn1c-3cc2ccccc2c1=O |  |  |  |  |  |  |  | 
0% | O=c1c2ccccc2cc2n1Cc1c-2nc2cc3c(cc2c1CCCNCCO)OCCO3 | 0.46 µM | 0.94 µM | 0.82 µM | 0.27 µM | 1.01 µM | 1.84 µM | 0.49 µM | 1.02 µM
50% | O=c1c2ccccc2cc2n1Cc1c-2nc2cc3c(cc2c1CNCCCn1ccnc1)OCO3 | 3.39 µM | 5.89 µM | 1.32 µM | 0.48 µM | 5.01 µM | 4.26 µM | 2.14 µM | 2.57 µM
inactive | Cc1cc2c(CNCCCn3ccnc3)c3c(nc2cc1F)-c1cc2ccccc2c(=O)n1C3 | > 100 µM | 1.8 µM | 3.05 µM | 2.21 µM | 36.7 µM | 4.68 µM | 1.1 µM | 6.24 µM
50% | CN(C)Cc1c2c(nc3cc4c(cc13)OCO4)-c1cc3ccccc3c(=O)n1C2 |  |  |  |  |  |  |  | 
50% | CN1CCN(Cc2c3c(nc4cc5c(cc24)OCO5)-c2cc4ccccc4c(=O)n2C3)CC1 | 1.62 µM | 2.34 µM | 1.45 µM | 0.38 µM | 17 µM | 16.2 µM | 11.7 µM | 51.3 µM
50% | O=c1c2ccccc2cc2n1Cc1c-2nc2cc3c(cc2c1CCCn1ccnc1)OCCO3 | 0.93 µM | 12.6 µM | 1.95 µM | 0.19 µM | 0.57 µM | 7.08 µM | 1.95 µM | 2.88 µM
50% | O=c1c2ccccc2cc2n1Cc1c-2nc2ccc(Cl)cc2c1CNCCO | 2.04 µM | 10.2 µM | 2.14 µM | 0.23 µM | 7.24 µM | 6.46 µM | 4.36 µM | 
Active | COc1cc2c3c(n(CCCn4ccnc4)c(=O)c2cc1OC)-c1cc2c(cc1C3=O)OCO2 [INDIMITECAN] | < 0.01 µM | < 0.01 µM | < 0.01 µM | 0.01 µM | < 0.01 µM | 0.085 µM | 0.037 µM | < 0.01 µM
20% | CN1CCN(Cc2c3c(nc4ccc(Cl)cc24)-c2cc4ccccc4c(=O)n2C3)CC1 | 1.41 µM | 1.78 µM | 0.15 µM | 3.31 µM | 2.29 µM | 1.51 µM | 1.58 µM | 2.75 µM
inactive | CN1CCN(Cc2c3c(nc4cccc(Cl)c24)-c2cc4ccccc4c(=O)n2C3)CC1 | 15.5 µM | 13.8 µM | 1.41 µM | 1 µM | 1.86 µM | 4.17 µM | 1.51 µM | 9.77 µM
20% | O=c1c2ccccc2cc2n1Cc1c-2nc2ccc(Cl)cc2c1CN1CC[C@H](O)C1 | 0.74 µM |  | 1.1 µM | 0.37 µM | 1.05 µM | 1.86 µM | 1.26 µM | 1.66 µM
50% | O=c1c2ccccc2cc2n1Cc1c-2nc2cc3c(cc2c1CNCCO)OCO3 | 0.47 µM | 1.91 µM | 0.95 µM | 0.28 µM | 0.66 µM | 1.55 µM | 1.35 µM | 1.82 µM
inactive | O=c1c2ccccc2cc2n1Cc1c-2nc2cc3c(cc2c1CCCCl)OCCO3 |  |  |  |  |  |  |  | 
inactive | COc1cc2nc3c(c(CN4CCN(C)CC4)c2cc1OC)Cn1c-3cc2ccccc2c1=O |  |  |  |  |  |  |  | 
75% | NCCCc1c2c(nc3cc4c(cc13)OCCO4)-c1cc3ccccc3c(=O)n1C2 | 1.62 µM | 1.86 µM | 1.95 µM | 1.05 µM | 2.14 µM | 1.95 µM | 1.86 µM | 1.82 µM
inactive | COc1cc2nc3c(c(CCl)c2cc1OC)Cn1c-3cc2ccccc2c1=O |  |  |  |  |  |  |  | 
